# Measured values collected from several papers.
# Each line is one published result; the experiments were not run side by side. pEC50, pIC50, pKi: −log10 of the molar value.
# CYP3A4: Cytochrome P450 3A4 (CYP3A4, Homo sapiens, UniProt P08684)
# F12: Coagulation factor XII (F12, Homo sapiens, UniProt P00748)
# ADORA2B: Adenosine receptor A2b (ADORA2B, Homo sapiens, UniProt P29275)
Structure (SMILES),target,test,system,setting,quantity,value
CO[C@]1(C(=O)N[C@@H](C)c2ccc(-n3cc(F)cn3)nc2)CC[C@H](c2nc(C)cc(Nc3cc(C)[nH]n3)n2)CC1,CYP3A4,"enzyme activity, inhibitor","human, liver microsomes",,pKi,4.62
O=c1oc(-c2ccco2)nc2ccccc12,F12,"enzyme activity, inhibitor, absorbance",,pH 7.4,pIC50,< 4.30
CC(C)=CCNc1ncnc2c1ncn2[C@@H]1O[C@H](CO)[C@@H](O)[C@H]1O,ADORA2B,"G protein activation, agonist",,,pEC50,4.08
COc1ccc(-c2cc(OCC(=O)N(C)Cc3cccnc3C)nc(-n3nc(C)cc3C)n2)cc1,"Leucyl-cystinyl aminopeptidase (LNPEP, Homo sapiens, UniProt Q9UIQ6)","enzyme activity, inhibitor, fluorescence",,,pIC50,6.80
CN(C)c1ncnc2c1ncn2[C@@H]1O[C@H](CO)[C@@H](O)[C@H]1O,ADORA2B,"G protein activation, agonist",,,pEC50,4.66
O=c1cc(-c2ccc(O)cc2)oc2c([C@@H]3OC[C@H](O)[C@H](O)[C@H]3O)c(O)c([C@@H]3O[C@H](CO)[C@@H](O)[C@H](O)[C@H]3O)c(O)c12,"Calcium/calmodulin-dependent protein kinase type II subunit gamma (CAMK2G, Homo sapiens, UniProt Q13555)","enzyme activity, inhibitor",,,pIC50,3.72
COc1cc(O)c2c(c1)C(=O)c1cc(C)cc(O)c1C2=O,CYP3A4,"enzyme activity, inhibitor","human, liver microsomes","pH 7.4, testosterone probe",pIC50,4.87
Oc1ccc2c(c1)CC[C@H](c1ccccc1)[C@@H]2c1ccc(OCCN2CCCC2)cc1,"Progesterone receptor (PGR, Homo sapiens, UniProt P06401)","ligand displacement, radioligand",,,pIC50,7.16
O=c1oc(-c2cccnc2)nc2ccccc12,F12,"enzyme activity, inhibitor, absorbance",,pH 7.4,pIC50,< 4.30
